Measurements taken from PubChem BioAssay AID493104 (Broad Institute, 2011).

System: Vibrio harveyi BB721 quorum sensing luminescence, 9 h
Assay: V. harveyi downstream QS pathway luminescence inhibition – strain BB721 constitutive-on, dry powder, counter-screen for AI-2 quorum sensing inhibitor project, dose response (AID 493104)
Method in brief: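 Test system – V. harveyi BB721, constitutive-on quorum sensing strain · Amount – starting cell density OD600 0.0005 · Buffer or medium – AB medium · Timing – 9 h exposure, 30 °C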

Q: How did the AC50 turn out when `O=C1C=C/C(=C/Br)O1` was run?
A: The AC50 was 6.43 µM.

Q: For `C=Cn1c(C(=O)O)ccc1-c1ccc(CC)cc1`, which AC50 is on record?
A: The AC50 was 13.8 µM.

Q: With `COc1cc(NC(=O)CN2C(=O)NC(c3ccccc3)(c3ccccc3)C2=O)cc(OC)c1` as the compound, how does the AC50 read?
A: The AC50 was 0.919 µM.

Q: Which AC50 does the source give for `CCc1ccc(S(=O)(=O)Nc2ccc(Br)cn2)cc1` here?
A: Its AC50 is 11.9 µM.

Q: How did the AC50 turn out when `Cc1cccc(NS(=O)(=O)c2ccc(Oc3ccccc3)cc2)n1` was run?
A: Its AC50 is 12.4 µM.
